Measured values from PubChem BioAssay AID2527 (Broad Institute, 2010).
Active and inactive are the calls of the source.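 How the source made its calls: active means at 30 µM dose, two-repeat average suppression of induced P-selectin signal exceeds 50%; inactive means average suppression 50% or lower.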

Tested on: platelets, A23187-induced P-selectin, flow cytometry
Experiment: inhibitors of A23187-stimulated platelet P-selectin exposure, confirmation, selectivity assay, cell-based, fluorescence, flow cytometry, platelets (AID 2527)
Settings: at 30 µM; hits give high values
Outline: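 assay system = stimulated platelets | also added = 10 µM A23187 | dosing = single compound dose of 30 µM | times = 20 min compound, 15 min A23187, 20 min stain | technique = flow cytometry, PE anti-P-selectin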

SMILES | inhibition
O=C(Nc1cccc(NC(=O)c2ccccc2Cl)c1)c1ccco1 | 5.95% (inactive)
CCCC(=O)Nc1cccc(NC(=O)c2ccccc2Br)c1 | 3.45% (inactive)
